The subject of data set [1] is KM12C. Description: Inhibition of cell proliferation of human KM12C cells incubated for 15 hrs by MTT assay. It is filed as functional, cell-based. The method, boiled down: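 Cells plated at 1×10⁴ per well, incubated overnight at 37 °C, then exposed to a concentration series for 15 h. MTT (5 mg/mL stock) added for 4 h at 37 °C. Formazan dissolved in DMSO and absorbance read at 570 nm. IC50 derived from the dose-response curve.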
For orientation: Formazan colour is commonly taken as a measure of viable cells.

In data set [2] the target is T1, Retinoic acid receptor RXR-alpha (Homo sapiens) (UniProt P19793).
T1 sequence (whole entry): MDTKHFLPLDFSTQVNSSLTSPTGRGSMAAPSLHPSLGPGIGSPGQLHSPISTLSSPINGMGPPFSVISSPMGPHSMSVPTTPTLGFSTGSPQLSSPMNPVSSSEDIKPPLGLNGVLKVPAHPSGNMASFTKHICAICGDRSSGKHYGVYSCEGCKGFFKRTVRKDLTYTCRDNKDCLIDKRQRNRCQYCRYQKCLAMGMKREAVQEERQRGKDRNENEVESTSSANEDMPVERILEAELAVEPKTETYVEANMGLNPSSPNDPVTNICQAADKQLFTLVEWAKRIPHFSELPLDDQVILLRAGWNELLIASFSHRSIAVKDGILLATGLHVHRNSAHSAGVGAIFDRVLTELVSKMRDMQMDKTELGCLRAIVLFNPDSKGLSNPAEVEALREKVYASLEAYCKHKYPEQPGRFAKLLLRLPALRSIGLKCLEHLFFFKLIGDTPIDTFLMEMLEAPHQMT
Description: Activation of RXRalpha LBD (unknown origin) expressed in human KM12C cells at 50 uM incubated for 15 hrs by luciferase reporter gene assay. It is filed as cell-based. The method, boiled down:
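KM12C co-transfected with pG5luc and pBIND-RXRα-LBD (Gal4-fusion one-hybrid); 20 h post-transfection treated 15 h with 50 μM compound; dual-luciferase read-out (firefly/Renilla) after passive lysis at 4 °C, 1 h; basal activity normalized to 1.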

Data set [3] deals with T1, Retinoic acid receptor RXR-alpha (Homo sapiens). Description: Activation of RXRalpha in human KM12C cells assessed as induction of beta-catenin protein degradation at 25 to 50 uM incubated for 15 hrs by Western blot analysis. The format is cell-based. (In general: In western blotting, separated proteins are transferred to a membrane and probed.)
For data set [4] the target is unchanged. Description: Activation of RXRalpha (unknown origin) expressed in human SW620 cells co-expressing beta-catenin and c-Cbl assessed as induction of beta-caten interaction with c-Cbl at 40 to 80 uM incubated for 15 hrs by mammalian two-hybrid assay. It is filed as cell-based. To be noted: SW-620. Put shortly:
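Mammalian two-hybrid: cells co-transfected by lipofection with pBIND-β-catenin/S33Y plus pACT-RXRα (RXRα–β-catenin) or pACT-c-Cbl (β-catenin–c-Cbl); 20 h after transfection, compound added for 15 h; cells lysed in passive lysis buffer, 4 °C, 1 h; firefly and Renilla luciferase read by dual-luciferase kit.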

For data set [5] the target is unchanged. Description: Activation of RXRalpha in human HCT116 cells assessed as reduction in c-Myc mRNA expression at 30 to 60 uM incubated for 15 hrs by real-time PCR analysis. It is filed as cell-based. The note with it: HCT-116.
Data set [6] concerns KM12C. Description: Antitumor activity against human KM12C cells xenografted in BALB/c mouse assessed as inhibition of tumor growth at 100 mg/kg, ig dosed daily for 15 days relative to control. It is filed as functional. To be noted: po, 360 h, read-out: TGI. The method, boiled down: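 Nude mice received subcutaneous injections of KM12C cells (1×10⁶ in 100 μL HBSS) into both flanks. After seven days, tumour-bearing mice (80–200 mm³) were randomized into three groups. Daily intragastric dosing at 100 mg/kg, or CMC-Na vehicle, for 15 days. Tumours then excised and weighed; inhibition rate calculated versus vehicle.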
Background: Xenograft models place foreign cells or tissue in a host animal.

The target in data set [7] is T1, Retinoic acid receptor RXR-alpha (Homo sapiens). Description: In-vivo activation of RXRalpha in BALB/c mouse xenografted with human KM12C cells assessed as increase in p21 (WAF1/CIP) protein expression at 100 mg/kg, ig dosed daily for 15 days by Western blot analysis. It is filed as functional, organism-based.
The target is the same in data set [8]. Description: In-vivo activation of RXRalpha in BALB/c mouse xenografted with human KM12C cells assessed as induction of beta-catenin protein degradation at 100 mg/kg, ig dosed daily for 15 days by immunohistochemistry analysis. The format is functional, organism-based. The method, boiled down: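 KM12C cells (1×10^6 per mouse in 100 μL HBSS) injected subcutaneously into both flanks of nude mice; after seven days, randomized to three groups, dosed intragastrically once daily for 15 days with vehicle (CMC-Na) or 100 mg/kg compound; mice euthanized and tumors removed for analysis.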

For data set [9] the target is unchanged. Description: In-vivo activation of RXRalpha in BALB/c mouse xenografted with human KM12C cells assessed as effect on Ki67 protein expression at 100 mg/kg, ig dosed daily for 15 days by immunohistochemistry analysis. The format is functional, organism-based.
Data set [10] has the same target. Description: In-vivo activation of RXRalpha in BALB/c mouse xenografted with human KM12C cells assessed as increase in p21 (WAF1/CIP) protein expression at 100 mg/kg, ig dosed daily for 15 days by immunohistochemistry analysis. The format is functional, organism-based.
A short description of data set [11]: Toxicity in BALB/c mouse xenografted with human KM12C cells assessed as effect on biochemical parameter by measuring IBIL level at 100 mg/kg, ig dosed daily for 15 days by automatic chemistry analyzer based analysis (reference value: 0.55 +/- 0.096 umol/L). It is filed as organism-based. To be noted: in vivo, po, 360 h.
Data set [12] is described as follows: Toxicity in BALB/c mouse xenografted with human KM12C cells assessed as effect on biochemical parameter by measuring AST level at 100 mg/kg, ig dosed daily for 15 days by automatic chemistry analyzer based analysis (reference value: 157.15 +/- 8.41 U/L). It is filed as organism-based. The note with it: in vivo, po, 360 h.
Data set [13] can be described thus: Toxicity in BALB/c mouse xenografted with human KM12C cells assessed as effect on biochemical parameter by measuring creatinine level at 100 mg/kg, ig dosed daily for 15 days by automatic chemistry analyzer based analysis (reference value: 27.02 +/- 1.22 umol/L). The format is organism-based. The note with it: in vivo, po, 360 h.
Data set [14] in a line: Toxicity in BALB/c mouse xenografted with human KM12C cells assessed as effect on biochemical parameter by measuring total cholesterol level at 100 mg/kg, ig dosed daily for 15 days by automatic chemistry analyzer based analysis (reference value: 2.32 +/- 0.11 mmol/L). The format is organism-based. To be noted: in vivo, po, 360 h.
Data set [15] can be described thus: Half life in Sprague-Dawley rat at 100 mg/kg, ig measured after 0.083 to 36 hrs by LC-MS/MS analysis. The format is ADME, organism-based. The note with it: in vivo, po. The method, boiled down: (§1)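 SD rats (200 ± 20 g) randomized to three groups; single intragastric dose of 100 mg/kg or vehicle (0.5% CMC-Na). Tail-vein blood (0.5 mL) drawn at 0.083, 0.25, 0.5, 1, 2, 4, 8, 12, 24 and 36 h. Plasma separated by centrifugation at 2000 rpm for 10 min, frozen at -80 °C, then quantified by LC-MS/MS.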

A short description of data set [16]: Cmax in Sprague-Dawley rat at 100 mg/kg, ig measured after 0.083 to 36 hrs by LC-MS/MS analysis. It is filed as ADME, organism-based. Also on record: dose 100 mg/kg, route intragastric. To be noted: in vivo, po. The method, boiled down:
as §1

Data set [17] is described as follows: MRT (infinity) in Sprague-Dawley rat at 100 mg/kg, ig measured after 0.083 to 36 hrs by LC-MS/MS analysis. The note with it: in vivo, po. The format is ADME, organism-based. Put shortly: as §1
A short description of data set [18]: Bioavailability in Sprague-Dawley rat at 100 mg/kg, ig measured after 0.083 to 36 hrs by LC-MS/MS analysis. The format is ADME, organism-based. To be noted: in vivo, po. The method, boiled down: as §1

Calls of active or inactive are those of the source.

By IC50 is commonly meant the point on the concentration scale where inhibition reaches its midpoint. As usually defined, the half-life is the time needed for the level to fall by half in the phase considered. A low value points to fast loss. As usually defined, the Cmax is the highest concentration seen after dosing. One may read the MRT inf as the average time that molecules of a dose stay in the body. The term bioavailability denotes the share of a dose that reaches the circulation, judged against a reference dose that is usually intravenous. The low end stands for poor availability, the high end for good availability. In [1], `COc1ccc2cc3[n+](cc2c1OC)CCc1cc2c(cc1-3)OCO2.[Cl-]` [BERBERINE CHLORIDE] gave a half-inhibitory concentration (IC50) of 76.3 µM. Further, the outcome in [2], in data set [3], in data set [4], in data set [5], in data set [7] and in data set [8] was Active. Besides, the outcome in [9] and in data set [10] was Active. For the same compound, the inhibition in vivo at 100 mg/kg in data set [6] came to 33.6%. Also, the Activity in [11] is 0.4 µmol/L; in [12] it was 177.86 U/L; in data set [13], 24.36 µmol/L; in data set [14], 2.35 mmol/L. The compound further gave a half-life in data set [15] of 29 h. The compound also had a peak concentration (Cmax) in [16] of 2.893 ng/mL. The compound also came in with a mean residence time (MRT inf) in data set [17] of 31.5 h. In data set [18], this compound yielded a bioavailability of 0.544%.
In data set [1], `COc1ccc2c(c1)CC[n+]1cc3c(OC)cccc3cc1-2.[Cl-]` yielded an IC50 of 31.1 µM. Moreover, the outcome in data set [2], in [3], in data set [4], in [5], in data set [7] and in [8] was Active. For the same compound, the result in data set [9] and in data set [10] was Active. The inhibition in vivo at 100 mg/kg in data set [6] came out at 69.1%. In addition, the Activity was 0.52 µmol/L in data set [11], 158.36 U/L in data set [12], 28.95 µmol/L in data set [13] and 2.49 mmol/L in data set [14]. Moreover, in data set [15], the half-life was 11.6 h. Further, the Cmax in data set [16] (Sprague-Dawley, read-out: Cmax) turned out to be 486 ng/mL. The compound further gave a mean residence time MRT inf in [17] of 15.7 h. Further, the bioavailability in data set [18] was found to be 14.2%.

The values above are taken from ChEMBL document CHEMBL4613270, “Structure-Activity Relationship Study Enables the Discovery of a Novel Berberine Analogue as the RXRα Activator to Inhibit Colon Cancer” (J Med Chem, 2020).
